Mdm2 MdmX PPI: inhibitors of human Mdm2/MdmX interaction. inhibition, % at 8 µM. AID 485346. SaOS-2 split-luciferase Mdm2/MdmX complementation, luminescence. 330,000 compounds, 3% hits. O15151+Q00987;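 active = inhibition of at least 50% at 8 µM in the primary screen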
Target sequence (O15151 whole entry, looked up): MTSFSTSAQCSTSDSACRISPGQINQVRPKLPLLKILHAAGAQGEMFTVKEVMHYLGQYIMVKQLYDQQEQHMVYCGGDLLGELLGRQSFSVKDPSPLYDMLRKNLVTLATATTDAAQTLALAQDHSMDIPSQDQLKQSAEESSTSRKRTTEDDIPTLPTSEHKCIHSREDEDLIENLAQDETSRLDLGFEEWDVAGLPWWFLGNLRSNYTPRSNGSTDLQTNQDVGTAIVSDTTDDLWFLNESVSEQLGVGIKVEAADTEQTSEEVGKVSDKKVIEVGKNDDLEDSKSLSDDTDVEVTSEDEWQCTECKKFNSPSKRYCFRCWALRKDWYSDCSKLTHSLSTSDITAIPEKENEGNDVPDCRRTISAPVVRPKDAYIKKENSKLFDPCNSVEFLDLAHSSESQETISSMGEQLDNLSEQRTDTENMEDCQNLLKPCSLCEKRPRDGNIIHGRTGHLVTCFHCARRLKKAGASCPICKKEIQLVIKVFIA
Target sequence (Q00987 whole entry, looked up): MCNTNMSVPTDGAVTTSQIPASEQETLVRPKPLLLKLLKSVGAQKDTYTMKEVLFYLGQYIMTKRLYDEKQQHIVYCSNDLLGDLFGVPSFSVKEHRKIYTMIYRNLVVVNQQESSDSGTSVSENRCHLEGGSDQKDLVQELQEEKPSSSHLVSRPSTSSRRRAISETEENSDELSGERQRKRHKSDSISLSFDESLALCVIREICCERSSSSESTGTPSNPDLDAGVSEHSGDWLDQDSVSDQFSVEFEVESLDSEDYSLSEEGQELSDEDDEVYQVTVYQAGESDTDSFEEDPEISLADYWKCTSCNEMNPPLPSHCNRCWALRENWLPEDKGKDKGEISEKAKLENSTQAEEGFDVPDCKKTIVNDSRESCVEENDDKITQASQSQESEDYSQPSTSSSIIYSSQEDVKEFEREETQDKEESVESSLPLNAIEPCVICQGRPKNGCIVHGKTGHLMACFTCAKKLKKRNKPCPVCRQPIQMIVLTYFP
IMP-1 inh: inhibitors of Pseudomonas aeruginosa IMP-1 metallo-beta-lactamase | purified IMP-1, nitrocefin hydrolysis, epi-absorbance fluorescence | inhibition, % at 5.6 µM | 290,000 compounds, 0.45% hits;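 active = inhibition above the mean plus 3 SD of all compounds in the same screening run, cut at about 4.5% in these data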;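 also: 0% = IMP-1 with DMSO and 100% = DMSO wells lacking enzyme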
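assay system = purified recombinant IMP-1 metallo-beta-lactamase enzyme | schedule = 15 min preincubation plus 25 min reaction at 25 °C | signal = Epi-absorbance fluorescence, 480 nm excitation, 530 nm emission | read-out basis = percent inhibition from optical density relative to buffer-blank wells | controls = IMP-1 with DMSO as 0%, enzyme-free DMSO as 100%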
VIM-2 inhibitor: inhibitors of Pseudomonas aeruginosa VIM-2 metallo-beta-lactamase | AID 1527 | 290,000 compounds, 0.89% hits | inhibition, % at 5.6 µM | purified VIM-2, nitrocefin hydrolysis, epi-absorbance fluorescence;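 active = inhibition above the mean of all tested compounds plus 3 SD, cutoff set per screening run, cut at about 7.5% in these data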;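 also: red hydrolysis product quenches plate fluorescence so inhibitors raise well fluorescence; 0% = enzyme with DMSO and 100% = DMSO without enzyme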
aSyn 5UTR inh: MLPCN primary screen, SNCA 5' untranslated region; alpha-synuclein 5'UTR reporter, inhibitor activity; inhibition, % (tested at 7.5 µM); 300,000 compounds, 0.82% hits; in the data active = inhibition above about 60%;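 also: H4 neuroglioblastoma cells stably carrying SNCA 5'UTR luciferase fusion; 0% = DMSO wells and 100% = positive control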
Jurkat NFkB inh: lowers PMA/ionomycin-induced NF-kB signal in Jurkat cells | 330,000 compounds, 0.53% hits | PMA/ionomycin-induced NF-kB luciferase reporter, luminescence | inhibition, % at 4 µM; in the data active = inhibition above about 50%
697 NFkB inh: inhibitors of the PMA/ionomycin-induced NF-kB reporter in 697 B cells; 697 B-cell NF-kB luciferase reporter, 16 h; inhibition, % at 4 µM; 330,000 compounds, 0.33% hits; in the data active = inhibition above about 35%
Mdm2-MdmX conf: human Mdm2/MdmX binding inhibition, confirmed; AID 489028; luminescent assay; shares compounds with Mdm2 MdmX PPI; 10,000 compounds, 55% hits; inhibition, % at 8 µM; in the data active = inhibition above about 40%
FLuc counter: full-length luciferase inhibition in Mdm2/MdmX counter-screen; SaOS-2 full-length luciferase counterscreen, luminescence; inhibition, % at 8 µM; shares compounds with Mdm2 MdmX PPI; 6,200 compounds, 77% hits;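 active = mean inhibition at 8 µM reaching about 37%, which flags the compound as non-specific, limit read from the data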;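 also: p53-null SaOS-2 cells with luciferase driven by a doxycycline-inducible promoter; compound on cells about two nights before reading with doxycycline added after day one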
Starred values were filed as active, the others as inactive; · = no result shown. Shown are actives, neighbours in structure and some others; about 4.7% of the full set was active somewhere.

SMILES	Mdm2 MdmX PPI	IMP-1 inh	VIM-2 inhibitor	aSyn 5UTR inh	Jurkat NFkB inh	697 NFkB inh	Mdm2-MdmX conf	others
COc1cccc(C2C3=C(N=c4s/c(=C\c5ccccc5O)c(=O)n42)c2ccccc2CC3)c1OC (configuration not stated)	95.4*	-3.3	-2.8	20.5	-14.7	-19.5	50.0*	FLuc counter=52.9*
COc1ccc(CNC(=O)CSc2nc3cccnc3s2)cc1	7.9	-2.2	-1.2	-31.8	-3.5	-1.2	·
O=C(NC1CC1)C1=C[C@H](c2csc3ccccc23)C[C@H](OCCCCO)O1	28.4	-2.1	-3.1	1.6	5.9	16.0	·
COc1ccc(NS(=O)(=O)c2ccc3c(c2)oc(=O)n3C)c(OC)c1	7.9	-2.1	-1.2	-8.7	13.3	11.9	·
CCc1ccc2c(c1)C1(NN=C(c3ccc(C)cc3)S1)C(=O)N2 (configuration not stated)	74.3*	-0.9	-0.5	52.7	-6.2	-17.3	67.8*	FLuc counter=63.2*
CC(C)(C)N1C(=O)[C@H]2[C@@H](c3ccc(Br)cc3)N3C(=O)N(c4ccc(Br)cc4)C(=O)[C@@]3(Cc3ccccc3)[C@H]2C1=O	82.6*	-2.3	-3.6	6.4	4.0	0.9	88.7*	FLuc counter=35.6
CCn1c2ccccc2c2nnc(SCCN3CCOCC3)nc21	-4.8	0.0	3.4	2.0	-14.6	-0.2	·
COC(=O)c1cn(NC(=O)C2CCC(C)CC2)c(=O)c2ccccc12 (configuration not stated)	-15.3	-2.5	-2.3	17.4	3.3	-7.5	·
COc1cc(-c2noc(C)c2C(=O)NCCCn2ccnc2)cc(OC)c1OC	9.8	·	·	·	-2.2	13.4	·
COc1ccc(C(=O)N/N=C/c2ccccc2OC(=O)c2ccccc2)cc1	53.1*	-1.8	-1.4	52.8	-35.0	-105.7	41.0*	FLuc counter=111.5*
Cn1c(=O)c2c(SCC(=O)N3CCCc4ccccc43)nc(CC(C)(C)C)nc2n(C)c1=O	69.1*	-3.0	-0.8	20.5	14.6	-36.8	25.9
COc1cc(-c2nnc(SCC(=O)N(Cc3ccccc3)C(C)(C)C)o2)cc(OC)c1OC	51.1*	-2.2	-2.4	0.3	19.6	-46.3	42.1*	FLuc counter=91.4*
COc1cc(OC)c2cc(C(=O)N[C@H](C(=O)N3CCC[C@H]3C(=O)O)C(C)C)n(C)c2c1	30.5	-3.0	-2.6	28.3	11.4	15.2	·
CCCC(=O)NC(c1ccc(OC)cc1)c1c(O)ccc2ccccc12 (configuration not stated)	50.1*	-2.4	-2.2	6.4	4.1	2.4	38.9	FLuc counter=60.8*
CN(C)CCCN(C(=O)CCc1ccccc1)c1nc2ccc(Cl)cc2s1	50.2*	-4.6	-2.2	109.5*	13.5	15.1	35.2	FLuc counter=53.7*
C=CCN=C1NN=C(c2cc(C)n(CCOC)c2C)CS1	85.8*	-0.6	0.3	85.8*	-20.2	-61.6	89.5*	FLuc counter=31.0
COc1ccc(S(=O)(=O)N2CCOC2CNC(=O)C(=O)NCC(C)C)cc1OC (configuration not stated)	-5.2	-1.8	-2.1	7.4	12.3	9.9	·
O=C(CN1C(=O)CCOc2ccccc21)Nc1ccc(Cl)c(S(=O)(=O)N2CCOCC2)c1	-3.5	·	·	·	-11.0	-1.3	·
O=c1cc(CN2CCN(C/C=C/c3ccccc3)CC2)c2cc(O)c(-c3ccccc3)cc2o1	50.0*	-1.6	-3.0	-55.5	-7.7	-15.7	42.5*	FLuc counter=65.2*
Cn1c(CC(=O)NNC(=O)c2ccc(F)cc2Cl)nc2ccccc21	10.9	·	·	·	4.9	14.3	·
Cc1cccc(C(=O)OCC(=O)NCc2cccs2)c1	-2.5	0.4	0.3	-3.2	3.9	-4.2	·
CCOC(=O)c1c2ccc(OCC(=O)NN)cc2n2ccccc12	8.2	-3.8	1.3	-6.8	-1.2	10.3	·
Cc1ccc2c(c1)c1c(n2CC(O)CNC2CCCC2)CCCC1 (configuration not stated)	56.5*	-2.3	-2.1	-6.1	8.2	7.7	39.6	FLuc counter=77.2*
C/C(=N\NC(=O)C1(C)CC1(Br)Br)c1cccc(NC(=O)c2ccc(C)o2)c1 (configuration not stated)	61.3*	-1.1	-2.0	3.1	7.5	17.9	21.9
CC(=O)c1cccc(Nc2ncnc3ccc(Br)cc23)c1	67.3*	-2.5	-0.7	21.8	-8.3	-9.0	46.8*	FLuc counter=38.4*
SMILES	Mdm2 MdmX PPI	IMP-1 inh	VIM-2 inhibitor	aSyn 5UTR inh	Jurkat NFkB inh	697 NFkB inh	Mdm2-MdmX conf	others
CCN(CC)CCCn1c2c(c(SCC(=O)Nc3cc(C)on3)nc1=O)CCC2	-1.6	·	·	-15.6	11.1	-10.3	·
COc1cc(/C=C/C(=O)O)ccc1O	9.8	·	·	-7.8	5.7	23.7	·
CCCc1nc(SCC(=O)N2CCCc3ccccc32)c2c(=O)n(C)c(=O)n(C)c2n1	42.9	-4.3	-4.1	33.3	-3.7	-13.6	·
Cc1cccc(/C=N/NC(=O)c2c(-c3ccccc3)noc2C)c1O	66.7*	-1.3	-2.2	62.3*	11.0	-27.1	69.0*	FLuc counter=35.6
CCOC(=O)c1c(C)n(C)c2ccc(O)c(CN(C)C)c12	30.8	-3.5	-1.1	-11.6	-11.1	8.8	·
COc1ccc(NC(=O)N(C)C[C@H]2Oc3c(NC(=O)Cc4ccccc4)cccc3C(=O)N([C@H](C)CO)C[C@@H]2C)cc1	-2.9	·	·	·	-10.5	-0.6	·
CCn1c(=O)cc(SCC(=O)Nc2ccc(OC)c(OC)c2)c2ccccc21	51.9*	2.0	0.3	16.5	11.7	17.2	42.8*	FLuc counter=58.0*
CCC(=O)Nc1nnc(SCC(=O)c2ccc3c(c2)Cc2ccccc2-3)s1	54.8*	-1.9	-0.9	-0.9	6.8	-12.7	5.2
O=C(Oc1c(-c2ccccc2)oc2ccccc2c1=O)c1ccccc1	84.9*	-2.0	-1.8	-50.2	-25.8	-7.4	61.4*	FLuc counter=18.4
COc1cc(C(=O)NNC(=S)Nc2ccc(S(N)(=O)=O)cc2)cc(OC)c1OC	-23.6	-4.0	-3.9	-7.2	-0.5	15.2	·
COCCn1c(SCC(=O)NCc2ccco2)nnc1C(C)C	14.9	-4.2	-2.4	-6.9	-13.3	-0.7	·
COC(=O)c1[nH]c2ccc(Br)cc2c1NC(=O)CN1CCCc2ccccc21	53.4*	-0.6	3.2	11.9	-20.2	-10.7	26.1
C/C(=N/NC(=O)c1ccc(C)s1)c1cccc(NC(=O)COc2ccc(Cl)cc2C)c1	88.8*	-2.2	0.2	-73.1	-8.0	15.5	-0.3
COC(=O)c1sccc1NC(=O)Nc1ccc(C)c(C)c1	-12.6	-0.9	-0.5	·	-4.1	-159.4	·

Assay outcomes deposited in PubChem BioAssay by several laboratories.
